Laboratory results from ChEMBL document CHEMBL1139444, “Oxazolidinone: search for highly potent antibacterial” (2004).
Converted amounts (≈) assume the structure as drawn.

Assays:
Type in all cases: functional
Bacillus cereus = assay: Minimum inhibitory concentration against Bacillus cereus MTCC 430
How it was run: (§1)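 Microbroth dilution MIC determination, with results expressed in μg/mL. Where run in triplicate, the highest MIC of the three replicates is the value reported.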

Enterococcus faecalis [1] = assay: Minimum inhibitory concentration against Enterococcus faecalis ATCC 14506; how it was run: as §1
Enterococcus faecalis [2] = assay: Minimum inhibitory concentration against Enterococcus faecalis MTCC 439; how it was run: as §1
Klebsiella pneumoniae = assay: Minimum inhibitory concentration against Klebsiella pneumoniae ATCC 10031; how it was run: as §1
[3] = tested on: Staphylococcus epidermidis; assay: Minimum inhibitory concentration against Staphylococcus epidermidis MTCC 155; how it was run: as §1
Staphylococcus aureus [4] = assay: Minimum inhibitory concentration against Staphylococcus aureus MTCC 96; how it was run: as §1
Staphylococcus aureus [5] = assay: Minimum inhibitory concentration against Staphylococcus aureus ATCC 25923; how it was run: as §1
Staphylococcus aureus [6] = assay: Minimum inhibitory concentration against Staphylococcus aureus ATCC 29213; how it was run: as §1
Bacillus pumilus = assay: Minimum inhibitory concentration against Bacillus pumilus MTCC 1607; how it was run: as §1
Staphylococcus aureus [7] = assay: Minimum inhibitory concentration against Staphylococcus aureus ATCC 14154; how it was run: as §1
Streptococcus pyogenes = assay: Minimum inhibitory concentration against Streptococcus pyogenes MTCC 442; how it was run: as §1

Row | SMILES | MIC (Bacillus cereus) | MIC (Enterococcus faecalis [1]) | MIC (Enterococcus faecalis [2]) | MIC (Klebsiella pneumoniae) | MIC [3] | MIC (Staphylococcus aureus [4]) | MIC (Staphylococcus aureus [5]) | MIC (Staphylococcus aureus [6]) | MIC (Bacillus pumilus) | MIC (Staphylococcus aureus [7]) | MIC (Streptococcus pyogenes)
1 | CC(=O)NC[C@H]1CN(c2ccc(N3CCN(C(=O)/C=C/c4ccc(OC(C)=O)c(OC(C)=O)c4)CC3)c(F)c2)C(=O)O1 | 2 µg/mL (≈ 3.43 µM) | – | 2 µg/mL (≈ 3.43 µM) | – | 1 µg/mL (≈ 1.72 µM) | 4 µg/mL (≈ 6.87 µM) | – | – | 2 µg/mL (≈ 3.43 µM) | – | 4 µg/mL (≈ 6.87 µM)
2 | CC(=O)NC[C@H]1CN(c2ccc(N3CCN(C(=O)/C=C/c4ccc(NC(C)=O)cc4)CC3)c(F)c2)C(=O)O1 | 4 µg/mL (≈ 7.64 µM) | – | 4 µg/mL (≈ 7.64 µM) | – | 4 µg/mL (≈ 7.64 µM) | 8 µg/mL (≈ 15.3 µM) | – | – | 8 µg/mL (≈ 15.3 µM) | – | 8 µg/mL (≈ 15.3 µM)
3 | CC(=O)NC[C@H]1CN(c2ccc(N3CCN(C(=O)/C=C/c4ccc(O)c(O)c4)CC3)c(F)c2)C(=O)O1 | 16 µg/mL (≈ 32.1 µM) | – | 8 µg/mL (≈ 16 µM) | – | 4 µg/mL (≈ 8.02 µM) | 8 µg/mL (≈ 16 µM) | – | – | 8 µg/mL (≈ 16 µM) | – | 16 µg/mL (≈ 32.1 µM)
4 | CC(=O)NC[C@H]1CN(c2ccc(N3CCN(C(=O)/C=C/c4ccc(-c5ccccc5)cc4)CC3)c(F)c2)C(=O)O1 | > 16 µg/mL | – | > 16 µg/mL | – | > 16 µg/mL | > 16 µg/mL | – | – | > 16 µg/mL | – | > 16 µg/mL
5 | CSc1ccc(/C=C/C(=O)N2CCN(c3ccc(N4C[C@H](CNC(C)=O)OC4=O)cc3F)CC2)cc1 | 2 µg/mL (≈ 3.9 µM) | – | 2 µg/mL (≈ 3.9 µM) | – | 1 µg/mL (≈ 1.95 µM) | 16 µg/mL (≈ 31.2 µM) | – | – | 2 µg/mL (≈ 3.9 µM) | – | 16 µg/mL (≈ 31.2 µM)
6 | CC(=O)NC[C@H]1CN(c2ccc(N3CCOCC3)c(F)c2)C(=O)O1 [LINEZOLID] | 2 µg/mL (≈ 5.93 µM) | – | – | > 16 µg/mL | 2 µg/mL (≈ 5.93 µM) | – | – | – | 1 µg/mL (≈ 2.96 µM) | – | 0.5 µg/mL (≈ 1.48 µM)
7 | CC(=O)NC[C@H]1CN(c2ccc(N3CCN(C(=O)/C=C/c4ccc5c(c4)OCO5)CC3)c(F)c2)C(=O)O1 | 1 µg/mL (≈ 1.96 µM) | 2 µg/mL (≈ 3.92 µM) | 1 µg/mL (≈ 1.96 µM) | > 16 µg/mL | 1 µg/mL (≈ 1.96 µM) | 2 µg/mL (≈ 3.92 µM) | 4 µg/mL (≈ 7.84 µM) | 4 µg/mL (≈ 7.84 µM) | 1 µg/mL (≈ 1.96 µM) | 2 µg/mL (≈ 3.92 µM) | 2 µg/mL (≈ 3.92 µM)
8 | CC(=O)NC[C@H]1CN(c2ccc(N3CCN(C(=O)CO)CC3)c(F)c2)C(=O)O1 [EPEREZOLID] | 2 µg/mL (≈ 5.07 µM) | 2 µg/mL (≈ 5.07 µM) | 4 µg/mL (≈ 10.1 µM) | > 16 µg/mL | 1 µg/mL (≈ 2.54 µM) | – | 4 µg/mL (≈ 10.1 µM) | 4 µg/mL (≈ 10.1 µM) | 2 µg/mL (≈ 5.07 µM) | 4 µg/mL (≈ 10.1 µM) | 4 µg/mL (≈ 10.1 µM)
9 | CC(=O)NC[C@H]1CN(c2ccc(N3CCN(C(=O)/C=C/c4ccc(OC(=O)C(C)(C)C)cc4)CC3)c(F)c2)C(=O)O1 | 16 µg/mL (≈ 28.2 µM) | – | 8 µg/mL (≈ 14.1 µM) | – | 4 µg/mL (≈ 7.06 µM) | > 16 µg/mL | – | – | 8 µg/mL (≈ 14.1 µM) | – | > 16 µg/mL
10 | CC(=O)NC[C@H]1CN(c2ccc(N3CCN(C(=O)/C=C/c4ccc(F)cc4)CC3)c(F)c2)C(=O)O1 | 4 µg/mL (≈ 8.26 µM) | – | 4 µg/mL (≈ 8.26 µM) | – | 2 µg/mL (≈ 4.13 µM) | 16 µg/mL (≈ 33 µM) | – | – | 4 µg/mL (≈ 8.26 µM) | – | 8 µg/mL (≈ 16.5 µM)
11 | CC(=O)NC[C@H]1CN(c2ccc(N3CCN(C(=O)/C=C/c4ccccc4)CC3)c(F)c2)C(=O)O1 | 1 µg/mL (≈ 2.14 µM) | 1 µg/mL (≈ 2.14 µM) | 2 µg/mL (≈ 4.29 µM) | > 16 µg/mL | 0.5 µg/mL (≈ 1.07 µM) | 4 µg/mL (≈ 8.57 µM) | 2 µg/mL (≈ 4.29 µM) | 4 µg/mL (≈ 8.57 µM) | 1 µg/mL (≈ 2.14 µM) | 4 µg/mL (≈ 8.57 µM) | 2 µg/mL (≈ 4.29 µM)
12 | CC(=O)NC[C@H]1CN(c2ccc(N3CCN(C(=O)/C=C/c4ccc([N+](=O)[O-])cc4)CC3)c(F)c2)C(=O)O1 | 1 µg/mL (≈ 1.95 µM) | – | 4 µg/mL (≈ 7.82 µM) | – | 4 µg/mL (≈ 7.82 µM) | 4 µg/mL (≈ 7.82 µM) | – | – | 2 µg/mL (≈ 3.91 µM) | – | 1 µg/mL (≈ 1.95 µM)
13 | COc1ccc(/C=C/C(=O)N2CCN(c3ccc(N4C[C@H](CNC(C)=O)OC4=O)cc3F)CC2)cc1 | 2 µg/mL (≈ 4.03 µM) | – | 4 µg/mL (≈ 8.06 µM) | – | 1 µg/mL (≈ 2.01 µM) | 4 µg/mL (≈ 8.06 µM) | – | – | 2 µg/mL (≈ 4.03 µM) | – | 4 µg/mL (≈ 8.06 µM)
14 | CC(=O)NC[C@H]1CN(c2ccc(N3CCN(C(=O)/C=C/c4ccc(OS(C)(=O)=O)cc4)CC3)c(F)c2)C(=O)O1 | 1 µg/mL (≈ 1.78 µM) | – | 4 µg/mL (≈ 7.14 µM) | – | 8 µg/mL (≈ 14.3 µM) | 8 µg/mL (≈ 14.3 µM) | – | – | 4 µg/mL (≈ 7.14 µM) | – | 2 µg/mL (≈ 3.57 µM)
15 | CC(=O)NC[C@H]1CN(c2ccc(N3CCN(C(=O)/C=C/c4ccc(F)c(F)c4)CC3)c(F)c2)C(=O)O1 | 4 µg/mL (≈ 7.96 µM) | – | > 16 µg/mL | – | > 16 µg/mL | > 16 µg/mL | – | – | 16 µg/mL (≈ 31.8 µM) | – | 4 µg/mL (≈ 7.96 µM)

More lines, now with the values ahead:

Row | MIC (Bacillus cereus) | MIC (Enterococcus faecalis [1]) | MIC (Enterococcus faecalis [2]) | MIC (Klebsiella pneumoniae) | MIC [3] | MIC (Staphylococcus aureus [4]) | MIC (Staphylococcus aureus [5]) | MIC (Staphylococcus aureus [6]) | MIC (Bacillus pumilus) | MIC (Staphylococcus aureus [7]) | MIC (Streptococcus pyogenes) | SMILES
16 | 0.25 µg/mL (≈ 0.501 µM) | 0.25 µg/mL (≈ 0.501 µM) | 1 µg/mL (≈ 2.01 µM) | 4 µg/mL (≈ 8.02 µM) | ≤ 0.12 µg/mL | 0.25 µg/mL (≈ 0.501 µM) | 0.25 µg/mL (≈ 0.501 µM) | 0.5 µg/mL (≈ 1 µM) | 0.25 µg/mL (≈ 0.501 µM) | 0.5 µg/mL (≈ 1 µM) | 0.5 µg/mL (≈ 1 µM) | C/C(S)=N/C[C@H]1CN(c2ccc(N3CCN(C(=O)/C=C/c4ccc(O)cc4)CC3)c(F)c2)C(=O)O1
17 | 1 µg/mL (≈ 1.9 µM) | 0.5 µg/mL (≈ 0.948 µM) | 0.25 µg/mL (≈ 0.474 µM) | > 16 µg/mL | 0.25 µg/mL (≈ 0.474 µM) | 1 µg/mL (≈ 1.9 µM) | 2 µg/mL (≈ 3.79 µM) | 2 µg/mL (≈ 3.79 µM) | 1 µg/mL (≈ 1.9 µM) | 1 µg/mL (≈ 1.9 µM) | 0.5 µg/mL (≈ 0.948 µM) | N=C(S)NC[C@H]1CN(c2ccc(N3CCN(C(=O)/C=C/c4ccc5c(c4)OCO5)CC3)c(F)c2)C(=O)O1
18 | 1 µg/mL (≈ 2.08 µM) | – | 1 µg/mL (≈ 2.08 µM) | – | 0.5 µg/mL (≈ 1.04 µM) | 1 µg/mL (≈ 2.08 µM) | – | – | 1 µg/mL (≈ 2.08 µM) | – | 2 µg/mL (≈ 4.15 µM) | CC(=O)NC[C@H]1CN(c2ccc(N3CCN(C(=O)/C=C/c4ccc(N)cc4)CC3)c(F)c2)C(=O)O1
19 | 0.5 µg/mL (≈ 1.04 µM) | 1 µg/mL (≈ 2.07 µM) | 1 µg/mL (≈ 2.07 µM) | > 16 µg/mL | 0.25 µg/mL (≈ 0.518 µM) | 2 µg/mL (≈ 4.14 µM) | 4 µg/mL (≈ 8.29 µM) | 1 µg/mL (≈ 2.07 µM) | 0.5 µg/mL (≈ 1.04 µM) | 4 µg/mL (≈ 8.29 µM) | 2 µg/mL (≈ 4.14 µM) | CC(=O)NC[C@H]1CN(c2ccc(N3CCN(C(=O)/C=C/c4cccc(O)c4)CC3)c(F)c2)C(=O)O1
20 | 0.25 µg/mL (≈ 0.517 µM) | 0.5 µg/mL (≈ 1.03 µM) | 0.5 µg/mL (≈ 1.03 µM) | 8 µg/mL (≈ 16.5 µM) | 1 µg/mL (≈ 2.07 µM) | 1 µg/mL (≈ 2.07 µM) | 2 µg/mL (≈ 4.14 µM) | 1 µg/mL (≈ 2.07 µM) | 1 µg/mL (≈ 2.07 µM) | 2 µg/mL (≈ 4.14 µM) | 0.25 µg/mL (≈ 0.517 µM) | NC(=S)NC[C@H]1CN(c2ccc(N3CCN(C(=O)/C=C/c4ccccc4)CC3)c(F)c2)C(=O)O1
21 | 0.5 µg/mL (≈ 0.999 µM) | 2 µg/mL (≈ 4 µM) | 0.5 µg/mL (≈ 0.999 µM) | > 16 µg/mL | 0.5 µg/mL (≈ 0.999 µM) | 1 µg/mL (≈ 2 µM) | 4 µg/mL (≈ 7.99 µM) | 4 µg/mL (≈ 7.99 µM) | 0.5 µg/mL (≈ 0.999 µM) | 1 µg/mL (≈ 2 µM) | 2 µg/mL (≈ 4 µM) | C/C(S)=N/C[C@H]1CN(c2ccc(N3CCN(C(=O)/C=C/c4ccc(F)cc4)CC3)c(F)c2)C(=O)O1
22 | 0.25 µg/mL (≈ 0.475 µM) | 0.25 µg/mL (≈ 0.475 µM) | 8 µg/mL (≈ 15.2 µM) | 2 µg/mL (≈ 3.8 µM) | 1 µg/mL (≈ 1.9 µM) | 1 µg/mL (≈ 1.9 µM) | 0.5 µg/mL (≈ 0.95 µM) | 1 µg/mL (≈ 1.9 µM) | 0.25 µg/mL (≈ 0.475 µM) | 1 µg/mL (≈ 1.9 µM) | 4 µg/mL (≈ 7.6 µM) | C/C(S)=N/C[C@H]1CN(c2ccc(N3CCN(C(=O)/C=C/c4ccc5c(c4)OCO5)CC3)c(F)c2)C(=O)O1
23 | 0.5 µg/mL (≈ 1.04 µM) | 0.5 µg/mL (≈ 1.04 µM) | 0.5 µg/mL (≈ 1.04 µM) | > 16 µg/mL | 0.25 µg/mL (≈ 0.518 µM) | 2 µg/mL (≈ 4.14 µM) | 1 µg/mL (≈ 2.07 µM) | 1 µg/mL (≈ 2.07 µM) | 0.5 µg/mL (≈ 1.04 µM) | 2 µg/mL (≈ 4.14 µM) | 0.5 µg/mL (≈ 1.04 µM) | C/C(S)=N/C[C@H]1CN(c2ccc(N3CCN(C(=O)/C=C/c4ccccc4)CC3)c(F)c2)C(=O)O1
